Data reported in ChEMBL document CHEMBL2163187, “Neomaclafungins A-I: oligomycin-class macrolides from a marine-derived actinomycete” (2012).
≈ marks a conversion by molar mass, not a printed value.

Tested on: Trichophyton mentagrophytes
Assay: Antifungal activity against Trichophyton mentagrophytes ATCC 9533
Assay type: functional
How it was run: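 Microbial assay against Trichophyton mentagrophytes ATCC 9533. Compounds were tested at concentrations from 10 μg/mL to 10 ng/mL.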

Row | MIC [µg/mL] | SMILES
1 | 3 (≈ 3.77 µM) | CC[C@H]1/C=C/C=C/CC[C@@H](O)[C@@H](C)[C@@H](O)C[C@@H](OC)C[C@@H](O)[C@H](C)[C@H](O)[C@@H](C)/C=C/C(=O)O[C@H]2C[C@@]3(CC[C@H](C)[C@H](C[C@@H](C)O)O3)O[C@@H](CC1)[C@H]2CCC(C)O (stereo not given in full)
2 | 1 (≈ 1.26 µM) | CC[C@@H](O)C[C@@H]1O[C@@]2(CC[C@@H]1C)C[C@@H]1OC(=O)/C=C/[C@H](C)[C@@H](O)[C@@H](C)[C@H](O)C[C@H](OC)C[C@H](O)[C@H](C)[C@H](O)CC/C=C/C=C/[C@H](CC)CC[C@H](O2)[C@H]1CCCO
3 | 1 (≈ 1.24 µM) | CC[C@@H](O)C[C@@H]1O[C@@]2(CC[C@@H]1C)C[C@@H]1OC(=O)/C=C/[C@H](C)[C@@H](O)[C@@H](C)[C@H](O)C[C@H](OC)C[C@H](O)[C@H](C)[C@H](O)CC/C=C/C=C/[C@H](CC)CC[C@H](O2)[C@H]1CCC(C)O (stereo not given in full)
4 | 1 (≈ 1.33 µM) | CC[C@H]1/C=C/C=C/CC[C@@H](O)[C@@H](C)[C@@H](O)C[C@@H](OC)C[C@@H](O)[C@H](C)[C@H](O)[C@@H](C)/C=C/C(=O)O[C@H]2C[C@@]3(CC[C@H](C)[C@H](C[C@@H](C)O)O3)O[C@@H](CC1)[C@H]2CC
5 | 3 (≈ 3.92 µM) | CCC[C@H]1[C@@H]2C[C@@]3(CC[C@H](C)[C@H](C[C@@H](C)O)O3)O[C@H]1CC[C@@H](CC)/C=C/C=C/CC[C@@H](O)[C@@H](C)[C@@H](O)C[C@@H](OC)C[C@@H](O)[C@H](C)[C@H](O)[C@@H](C)/C=C/C(=O)O2
6 | 3 (≈ 3.85 µM) | CCCC[C@H]1[C@@H]2C[C@@]3(CC[C@H](C)[C@H](C[C@@H](C)O)O3)O[C@H]1CC[C@@H](CC)/C=C/C=C/CC[C@@H](O)[C@@H](C)[C@@H](O)C[C@@H](OC)C[C@@H](O)[C@H](C)[C@H](O)[C@@H](C)/C=C/C(=O)O2
7 | 3 (≈ 3.85 µM) | CCC[C@H]1[C@@H]2C[C@@]3(CC[C@H](C)[C@H](C[C@H](O)CC)O3)O[C@H]1CC[C@@H](CC)/C=C/C=C/CC[C@@H](O)[C@@H](C)[C@@H](O)C[C@@H](OC)C[C@@H](O)[C@H](C)[C@H](O)[C@@H](C)/C=C/C(=O)O2
8 | 3 (≈ 3.78 µM) | CCCCC[C@H]1[C@@H]2C[C@@]3(CC[C@H](C)[C@H](C[C@@H](C)O)O3)O[C@H]1CC[C@@H](CC)/C=C/C=C/CC[C@@H](O)[C@@H](C)[C@@H](O)C[C@@H](OC)C[C@@H](O)[C@H](C)[C@H](O)[C@@H](C)/C=C/C(=O)O2
9 | 3 (≈ 3.84 µM) | CC[C@H]1/C=C/C=C/CC[C@@H](O)[C@@H](C)[C@@H](O)C[C@@H](OC)C[C@@H](O)[C@H](C)[C@H](O)[C@@H](C)/C=C/C(=O)O[C@H]2C[C@@]3(CC[C@H](C)[C@H](C[C@@H](C)O)O3)O[C@@H](CC1)[C@H]2CCCO [NEOMACLAFUNGIN A]

Row | SMILES | MIC [µg/mL]
10 | CC[C@@H]1/C=C/C=C/C[C@H](C)[C@H](O)[C@](C)(O)C(=O)[C@H](C)[C@@H](O)[C@H](C)C(=O)[C@H](C)[C@@H](O)[C@H](C)/C=C/C(=O)O[C@H]2[C@@H](C)[C@@H](CC1)O[C@@]1(CC[C@@H](C)[C@@H](C[C@H](C)O)O1)[C@@H]2C [OLIGOMYCIN A] | 10 (≈ 12.6 µM)
